Experimental data as given in ChEMBL document CHEMBL4354843, “Structure-Based Design of a Potent and Selective Covalent Inhibitor for SRC Kinase That Targets a P-Loop Cysteine” (J Med Chem, 2020).
Active and inactive are the calls of the source. The rule behind the calls is not given here.

What was measured:
[1] = tested on: Mus musculus; experiment: In vivo inhibition of SRC in C57B6 mouse assessed as blocking of SRC pulldown at 5 mg/kg, ip measured after 2 to 4 hrs by Western blot analysis; format: functional, organism-based
In short: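 Adult C57B6 mice, n = 2 per condition. Three intraperitoneal doses of 5 mg/kg, given every 12 h; vehicle is 5% DMSO/95% D5W. Spleens harvested 2 or 4 h after the last dose, homogenized and lysed in M-PER with protease/phosphatase inhibitors. Lysate incubated with 1 μM biotinylated probe TL13-68 overnight at 4 °C, streptavidin pulldown, SRC detected by Western blot.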

[2] = tested on: Tyrosine-protein kinase ABL1 (Homo sapiens), P00519 [T315I]; experiment: Binding affinity to human non-phosphorylated ABL1 T315I mutant (S229 to K512 residues) expressed in mammalian expression system assessed as residual binding level at 1 uM by Kinomescan method relative to control
In short: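 KinomeScan active site-directed competition binding panel (468 kinases), compound tested at 1 μM. Result expressed as remaining kinase signal versus DMSO control (percent of control).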

[3] = molecular target: BMP-2-inducible protein kinase (Homo sapiens) (UniProt Q9NSY1); experiment: Binding affinity to wild-type human partial length BIKE (S34 to N329 residues) expressed in bacterial expression system assessed as residual binding level at 1 uM by Kinomescan method relative to control
Sequence of BMP-2-inducible protein kinase (Homo sapiens) (Q9NSY1 whole entry, looked up, the tested form may be a part): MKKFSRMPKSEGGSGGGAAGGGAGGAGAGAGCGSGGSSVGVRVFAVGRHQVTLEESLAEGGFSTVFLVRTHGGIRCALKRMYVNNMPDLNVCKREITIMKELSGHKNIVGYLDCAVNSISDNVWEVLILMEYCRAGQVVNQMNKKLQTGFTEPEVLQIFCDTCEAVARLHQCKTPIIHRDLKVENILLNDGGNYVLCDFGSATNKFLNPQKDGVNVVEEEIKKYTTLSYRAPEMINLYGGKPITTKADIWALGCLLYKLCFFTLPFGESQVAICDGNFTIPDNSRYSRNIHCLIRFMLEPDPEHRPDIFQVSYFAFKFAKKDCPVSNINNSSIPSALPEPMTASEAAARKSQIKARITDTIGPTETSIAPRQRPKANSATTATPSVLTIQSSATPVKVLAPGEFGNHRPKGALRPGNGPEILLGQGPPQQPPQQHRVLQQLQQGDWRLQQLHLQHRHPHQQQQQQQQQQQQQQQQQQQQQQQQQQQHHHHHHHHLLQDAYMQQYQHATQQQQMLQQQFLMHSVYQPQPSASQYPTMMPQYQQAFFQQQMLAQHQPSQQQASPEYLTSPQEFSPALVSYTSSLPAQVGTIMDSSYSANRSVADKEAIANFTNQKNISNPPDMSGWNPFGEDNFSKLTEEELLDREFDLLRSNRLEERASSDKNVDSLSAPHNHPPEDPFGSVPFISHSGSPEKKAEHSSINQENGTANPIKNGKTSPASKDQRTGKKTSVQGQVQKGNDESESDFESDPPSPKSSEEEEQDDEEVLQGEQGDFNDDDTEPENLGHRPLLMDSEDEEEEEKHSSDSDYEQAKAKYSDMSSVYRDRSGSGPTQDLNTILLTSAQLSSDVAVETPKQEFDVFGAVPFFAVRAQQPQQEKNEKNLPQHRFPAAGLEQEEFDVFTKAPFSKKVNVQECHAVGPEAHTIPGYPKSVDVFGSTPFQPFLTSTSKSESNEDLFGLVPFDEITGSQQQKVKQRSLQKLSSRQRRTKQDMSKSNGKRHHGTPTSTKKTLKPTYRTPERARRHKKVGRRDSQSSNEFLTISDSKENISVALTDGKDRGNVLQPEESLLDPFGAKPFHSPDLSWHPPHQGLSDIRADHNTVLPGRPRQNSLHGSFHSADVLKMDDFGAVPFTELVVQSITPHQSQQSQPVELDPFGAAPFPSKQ
In short: (§1)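 KinomeScan, an active site-directed competition binding panel of 468 kinases. The test compound was at 1 μM. The readout is remaining kinase binding as a percentage of the DMSO control. Scores above 35% were treated as weak binding and not listed.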

[4] = molecular target: Calcium/calmodulin-dependent protein kinase type II subunit beta (Homo sapiens) (UniProt Q13554); experiment: Binding affinity to wild-type human partial length CAMK2B (M1 to Q380 residues) expressed in bacterial expression system assessed as residual binding level at 1 uM by Kinomescan method relative to control
[5] = molecular target: Peripheral plasma membrane protein CASK (Homo sapiens) (UniProt O14936); experiment: Binding affinity to wild-type human partial length CASK (M1 to H315 residues) expressed in mammalian expression system assessed as residual binding level at 1 uM by Kinomescan method relative to control
[6] = molecular target: Cyclin-dependent kinase 19 (Homo sapiens) (UniProt Q9BWU1); experiment: Binding affinity to wild-type human partial length CDK11 (M1 to N360 residues) expressed in bacterial expression system assessed as residual binding level at 1 uM by Kinomescan method relative to control; in short: as §1
[7] = molecular target: Citron Rho-interacting kinase (Homo sapiens) (UniProt O14578); experiment: Binding affinity to wild-type human partial length CIT (M68 to E432 residues) expressed in bacterial expression system assessed as residual binding level at 1 uM by Kinomescan method relative to control
Sequence of Citron Rho-interacting kinase (Homo sapiens) (O14578 whole entry, the tested form may be a part, canonical isoform): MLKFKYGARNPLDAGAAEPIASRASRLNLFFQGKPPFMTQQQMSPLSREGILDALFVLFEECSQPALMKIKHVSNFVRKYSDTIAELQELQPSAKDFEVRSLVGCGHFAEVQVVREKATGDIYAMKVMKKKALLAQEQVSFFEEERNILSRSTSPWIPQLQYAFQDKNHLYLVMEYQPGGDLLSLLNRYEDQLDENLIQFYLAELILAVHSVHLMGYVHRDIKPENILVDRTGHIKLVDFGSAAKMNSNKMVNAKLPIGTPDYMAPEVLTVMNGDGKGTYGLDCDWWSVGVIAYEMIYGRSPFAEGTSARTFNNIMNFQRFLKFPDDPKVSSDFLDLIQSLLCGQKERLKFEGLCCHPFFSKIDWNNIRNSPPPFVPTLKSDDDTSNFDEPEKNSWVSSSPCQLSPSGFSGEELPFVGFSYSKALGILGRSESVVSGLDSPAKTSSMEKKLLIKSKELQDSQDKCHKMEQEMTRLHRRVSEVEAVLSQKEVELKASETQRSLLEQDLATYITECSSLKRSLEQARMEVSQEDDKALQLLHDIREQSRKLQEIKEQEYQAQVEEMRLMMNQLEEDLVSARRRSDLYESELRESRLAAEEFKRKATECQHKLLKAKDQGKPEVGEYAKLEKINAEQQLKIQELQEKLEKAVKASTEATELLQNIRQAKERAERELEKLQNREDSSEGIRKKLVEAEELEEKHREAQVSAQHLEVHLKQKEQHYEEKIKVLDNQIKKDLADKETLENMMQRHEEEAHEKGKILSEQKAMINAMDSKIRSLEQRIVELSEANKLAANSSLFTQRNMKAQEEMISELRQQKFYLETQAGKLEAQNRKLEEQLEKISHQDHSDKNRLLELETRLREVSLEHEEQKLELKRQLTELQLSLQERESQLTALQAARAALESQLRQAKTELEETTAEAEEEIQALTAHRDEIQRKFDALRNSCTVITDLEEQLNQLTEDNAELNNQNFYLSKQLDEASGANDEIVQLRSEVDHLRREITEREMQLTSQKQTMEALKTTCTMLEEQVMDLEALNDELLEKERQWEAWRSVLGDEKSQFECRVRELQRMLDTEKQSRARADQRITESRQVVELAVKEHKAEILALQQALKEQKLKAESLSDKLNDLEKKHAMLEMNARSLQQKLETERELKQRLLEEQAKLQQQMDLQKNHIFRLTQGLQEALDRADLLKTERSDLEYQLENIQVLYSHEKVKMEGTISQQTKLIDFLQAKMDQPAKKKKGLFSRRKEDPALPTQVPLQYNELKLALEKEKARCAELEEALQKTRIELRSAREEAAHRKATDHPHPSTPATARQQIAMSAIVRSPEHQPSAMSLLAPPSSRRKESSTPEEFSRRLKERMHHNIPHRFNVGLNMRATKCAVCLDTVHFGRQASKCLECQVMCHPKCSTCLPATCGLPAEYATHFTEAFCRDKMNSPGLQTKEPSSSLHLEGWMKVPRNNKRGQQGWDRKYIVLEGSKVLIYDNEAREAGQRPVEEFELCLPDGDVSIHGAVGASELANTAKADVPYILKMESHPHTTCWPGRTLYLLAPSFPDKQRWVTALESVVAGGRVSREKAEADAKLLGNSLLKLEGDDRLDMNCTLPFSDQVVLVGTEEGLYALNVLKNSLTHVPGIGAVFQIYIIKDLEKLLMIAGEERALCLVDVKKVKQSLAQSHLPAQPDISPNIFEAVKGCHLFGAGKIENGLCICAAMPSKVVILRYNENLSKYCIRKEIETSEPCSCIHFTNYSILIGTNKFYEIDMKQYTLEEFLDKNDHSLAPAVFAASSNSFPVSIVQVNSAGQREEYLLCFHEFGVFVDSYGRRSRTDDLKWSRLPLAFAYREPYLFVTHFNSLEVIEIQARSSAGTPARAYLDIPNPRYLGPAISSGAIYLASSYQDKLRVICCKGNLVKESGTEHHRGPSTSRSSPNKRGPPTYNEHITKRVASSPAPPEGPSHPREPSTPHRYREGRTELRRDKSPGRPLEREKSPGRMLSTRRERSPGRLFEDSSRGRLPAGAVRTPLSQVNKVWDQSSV

[8] = molecular target: Casein kinase I isoform alpha (Homo sapiens) (UniProt P48729); experiment: Binding affinity to wild-type human partial length CSNK1A1 (M1 to L450 residues) expressed in mammalian expression system assessed as residual binding level at 1 uM by Kinomescan method relative to control
Sequence of Casein kinase I isoform alpha (Homo sapiens) (P48729 2-337 limits assumed): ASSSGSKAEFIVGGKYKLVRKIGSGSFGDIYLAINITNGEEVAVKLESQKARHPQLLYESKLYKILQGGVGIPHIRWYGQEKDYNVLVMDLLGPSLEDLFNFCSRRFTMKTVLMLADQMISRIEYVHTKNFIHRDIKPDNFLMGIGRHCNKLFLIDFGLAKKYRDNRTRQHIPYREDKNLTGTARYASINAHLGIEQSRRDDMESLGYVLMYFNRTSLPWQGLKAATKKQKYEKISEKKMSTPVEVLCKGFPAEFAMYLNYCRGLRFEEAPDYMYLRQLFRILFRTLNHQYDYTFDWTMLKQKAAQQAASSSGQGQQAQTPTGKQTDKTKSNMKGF
In short: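 Active-site-directed competition binding panel of 468 kinases (KinomeScan), compound at 1 μM. The read-out is kinase remaining bound, given as a percentage of the DMSO control. […]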

[9] = molecular target: Fibroblast growth factor receptor 4 (Homo sapiens) (UniProt P22455); experiment: Binding affinity to wild-type human partial length FGFR4 (G402 to E713 residues) expressed in bacterial expression system assessed as residual binding level at 1 uM by Kinomescan method relative to control
[10] = molecular target: Homeodomain-interacting protein kinase 1 (Homo sapiens) (UniProt Q86Z02); experiment: Binding affinity to wild-type human partial length HIPK1 (M146 to I555 residues) expressed in mammalian expression system assessed as residual binding level at 1 uM by Kinomescan method relative to control
Sequence of Homeodomain-interacting protein kinase 1 (Homo sapiens) (Q86Z02 whole entry, looked up, the tested form may be a part): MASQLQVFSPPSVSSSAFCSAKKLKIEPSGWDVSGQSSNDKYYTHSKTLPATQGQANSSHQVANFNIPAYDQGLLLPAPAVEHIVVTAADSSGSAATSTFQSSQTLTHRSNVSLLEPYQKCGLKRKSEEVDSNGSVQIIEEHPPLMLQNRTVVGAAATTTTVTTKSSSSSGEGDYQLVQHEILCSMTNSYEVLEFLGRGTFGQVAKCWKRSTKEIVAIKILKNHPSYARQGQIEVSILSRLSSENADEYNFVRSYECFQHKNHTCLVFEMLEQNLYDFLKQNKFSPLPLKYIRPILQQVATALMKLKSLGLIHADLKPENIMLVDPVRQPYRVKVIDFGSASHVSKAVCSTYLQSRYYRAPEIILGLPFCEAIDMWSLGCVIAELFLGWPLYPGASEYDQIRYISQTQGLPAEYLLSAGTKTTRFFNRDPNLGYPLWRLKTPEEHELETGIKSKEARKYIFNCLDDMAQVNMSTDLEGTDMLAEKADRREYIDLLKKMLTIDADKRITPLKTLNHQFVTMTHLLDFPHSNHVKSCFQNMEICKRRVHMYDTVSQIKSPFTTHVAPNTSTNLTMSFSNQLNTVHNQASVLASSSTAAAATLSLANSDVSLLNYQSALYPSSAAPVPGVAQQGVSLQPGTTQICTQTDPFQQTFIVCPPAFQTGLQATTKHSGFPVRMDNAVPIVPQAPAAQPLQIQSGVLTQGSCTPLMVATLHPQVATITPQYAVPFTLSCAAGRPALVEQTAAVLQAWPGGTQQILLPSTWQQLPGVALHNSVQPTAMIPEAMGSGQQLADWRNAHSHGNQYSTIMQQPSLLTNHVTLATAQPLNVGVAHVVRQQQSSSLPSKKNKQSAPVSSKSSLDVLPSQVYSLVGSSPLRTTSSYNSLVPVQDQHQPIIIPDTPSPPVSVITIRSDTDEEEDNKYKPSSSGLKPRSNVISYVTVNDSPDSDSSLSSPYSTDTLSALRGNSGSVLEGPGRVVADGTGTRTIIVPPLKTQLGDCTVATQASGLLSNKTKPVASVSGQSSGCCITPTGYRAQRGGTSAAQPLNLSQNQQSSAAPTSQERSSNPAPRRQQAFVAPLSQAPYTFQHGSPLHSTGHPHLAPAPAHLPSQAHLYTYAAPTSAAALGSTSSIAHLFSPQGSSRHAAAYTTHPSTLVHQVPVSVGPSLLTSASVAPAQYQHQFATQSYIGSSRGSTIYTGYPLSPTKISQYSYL

[11] = molecular target: Myosin light chain kinase family member 4 (Homo sapiens) (UniProt Q86YV6); experiment: Binding affinity to wild-type human partial length MYLK4 (V79 to S380 residues) expressed in bacterial expression system assessed as residual binding level at 1 uM by Kinomescan method relative to control
Sequence of Myosin light chain kinase family member 4 (Homo sapiens) (Q86YV6 whole entry, the tested form may be a part): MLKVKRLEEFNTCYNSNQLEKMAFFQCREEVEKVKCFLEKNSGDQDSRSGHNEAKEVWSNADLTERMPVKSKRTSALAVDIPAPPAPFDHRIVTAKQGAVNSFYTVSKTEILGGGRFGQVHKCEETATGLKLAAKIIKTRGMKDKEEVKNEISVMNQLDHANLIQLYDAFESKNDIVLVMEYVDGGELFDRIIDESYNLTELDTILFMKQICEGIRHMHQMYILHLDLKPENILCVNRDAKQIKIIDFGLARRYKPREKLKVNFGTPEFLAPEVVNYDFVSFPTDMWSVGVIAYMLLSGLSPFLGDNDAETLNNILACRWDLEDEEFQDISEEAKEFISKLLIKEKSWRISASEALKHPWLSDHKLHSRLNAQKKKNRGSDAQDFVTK

[12] = molecular target: Serine/threonine-protein kinase OSR1 (Homo sapiens) (UniProt O95747); experiment: Binding affinity to wild-type human full length OSR1 (M1 to S527 residues) expressed in mammalian expression system assessed as residual binding level at 1 uM by Kinomescan method relative to control
In short: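 Active-site-directed competition binding panel (KinomeScan) covering 468 kinases. Test agent was screened at 1 μM. The read-out is the remaining kinase signal expressed relative to a DMSO control. Scores above 35%, taken as weak binding, were not reported.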

[13] = molecular target: Cyclin-dependent kinase 2 homolog (Plasmodium falciparum (isolate 3D7)) (UniProt P61075); experiment: Binding affinity to wild-type Plasmodium falciparum full length PK5 (M1 to N288 residues) expressed in mammalian expression system assessed as residual binding level at 1 uM by Kinomescan method relative to control
In short: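 Active-site-directed KinomeScan competition binding panel covering 468 kinases, compound tested at 1 μM. Each readout is the kinase signal remaining with compound, expressed as a percentage of the DMSO control. […]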

[14] = molecular target: cGMP-dependent protein kinase 2 (Homo sapiens) (UniProt Q13237); experiment: Binding affinity to wild-type human partial length PRKG2 (S422 to F762 residues) expressed in mammalian expression system assessed as residual binding level at 1 uM by Kinomescan method relative to control
[15] = molecular target: Ribosomal protein S6 kinase alpha-1 (Homo sapiens) (UniProt Q15418); experiment: Binding affinity to wild-type human partial length N-terminal RSK1 Kinase domain 1 (M1 to E388 residues) expressed in bacterial expression system assessed as residual binding level at 1 uM by Kinomescan method relative to control
[16] = molecular target: Serine/threonine-protein kinase TAO2 (Homo sapiens) (UniProt Q9UL54); experiment: Binding affinity to wild-type human partial length TAOK2 (M1 to A320 residues) expressed in mammalian expression system assessed as residual binding level at 1 uM by Kinomescan method relative to control
[17] = molecular target: Serine/threonine-protein kinase TBK1 (Homo sapiens) (UniProt Q9UHD2); experiment: Binding affinity to wild-type human full length TBK1 (M1 to L729 residues) expressed in mammalian expression system assessed as residual binding level at 1 uM by Kinomescan method relative to control; in short: as §1
[18] = molecular target: Dual specificity protein kinase TTK (Homo sapiens) (UniProt P33981); experiment: Binding affinity to wild-type human partial length TTK (N505 to V798 residues) expressed in bacterial expression system assessed as residual binding level at 1 uM by Kinomescan method relative to control
In short: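 Active site-directed competition binding panel (KinomeScan, 468 kinases). Test compound at 1 μM. Read-out is kinase binding remaining versus DMSO control, expressed as percent of control. Scores above 35% are treated as weak binding.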

[19] = molecular target: Mitogen-activated protein kinase kinase kinase 12 (DLK) (Homo sapiens) (UniProt Q12852); experiment: Binding affinity to wild-type human full length DLK (M1 to P859 residues) expressed in mammalian expression system assessed as residual binding level at 1 uM by Kinomescan method relative to control

C=CC(=O)Nc1ccccc1Nc1nc(Nc2ccc(N3CCN(C)CC3)cc2)ncc1C(=O)Nc1c(C)cccc1Cl
inhibition [1]: Active | Activity [2]: 100% | Activity [3]: 94% | Activity [4]: 100% | Activity [5]: 73% | Activity [6]: 96% | Activity [7]: 100% | Activity [8]: 86% | Activity [9]: 100% | Activity [10]: 100% | Activity [11]: 100% | Activity [12]: 100% | Activity [13]: 100% | Activity [14]: 100% | Activity [15]: 100% | Activity [16]: 100% | Activity [17]: 70% | Activity [18]: 94% | Activity [19]: 97%
